Experimental data reported in article PMC5598522 (Toxicology Reports, 2014).

Tests used:
[1] = test system: TA1535 TA100 TA102 TA98 TA1537; assay: Ames in vitro assay; type: cell-based, Salmonella
Method in brief: (§1)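 Genotoxicity screens. Ames: Salmonella strains exposed to 3–3000 μg/plate with and without metabolic activation; read-out was reverse-mutation frequency. Mouse lymphoma: L5178Y/TK+ cells treated for 4 h with S9 (15.7–41.8 μg/mL), for 4 h without S9 (5.23–15.7 μg/mL), and for 24 h without S9; read-out was clone number. Micronucleus: male and female Alderly Park rats given 2000 mg/kg; micronuclei scored 24 or 48 h post-dose.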

[2] = Body weight and food consumption in rat 2 year carcinogenicity study; type: in vivo
Method in brief: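 Seven-week-old Wistar Han rats, 50 per sex per group, gavaged daily for 2 years with 0, 20, 60 or 180 (female)/120 (male) mg/kg/day. Vehicle was 1% carboxymethylcellulose with 0.1% polysorbate 80 (w/v) at 5 mL/kg. Body weights taken pretreatment, daily to Week 13, then weekly. Analysis by Hartley's jackknifed F-max test and Fisher's F-protected t-test.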

[3] = Human free systemic Cmax in clinical studies; type: in vivo; conditions: based on 99.2% protein binding
[4] = Exposure in rat micronucleus in vivo assay; conditions: Alderly Park (Wistar derived), 2000 mg/kg
Plasma exposure = type: in vivo, rat; conditions: carcinogenicity bioassay, Ticagrelor 180 mg/kg/day
[5] = test system: Alderly Park (Wistar derived) rats; assay: Rat micronucleus in vivo assay; conditions: 2000 mg/kg
Method in brief: as §1

[6] = test system: L5178Y/TK + 1 mouse lymphoma cells; assay: Mouse lymphoma in vitro assay; type: cell-based
Method in brief: as §1

[7] = test system: estradiol-induced prolactin release; assay: Ovariectomized rat estradiol-induced prolactin release; type: in vivo; conditions: ovariectomized female rats, 180 mg/kg/day
Method in brief: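 Female Han Wistar rats (350–375 g) were ovariectomized and given jugular and femoral vein catheters, then recovered 7–14 days. Test compound (180 mg/kg/day) or vehicle (1% sodium CMC in 0.1% polysorbate 80) was given orally for 4 days (n = 10/group). On Day 4, estradiol (2 μg/rat) was given IV 1 h post-dose. Remote femoral blood was sampled to 5 h. Plasma prolactin was measured by ELISA. Baseline-subtracted AUC was log-transformed and compared by t-test.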

Protein binding, human = type: in vitro ADME
platelet aggregation = conditions: humans, 100 mg b.i.d., at 4, 12 and 24 h; cited from earlier work
dopamine D1 receptor = dopamine D1 receptor (Homo sapiens, UniProt P21728); assay: Dopamine D1 receptor radioligand binding; conditions: 10 μM, [3H] SCH-23390, human recombinant CHO cells
dopamine D1 receptor, sequence (P21728 whole entry): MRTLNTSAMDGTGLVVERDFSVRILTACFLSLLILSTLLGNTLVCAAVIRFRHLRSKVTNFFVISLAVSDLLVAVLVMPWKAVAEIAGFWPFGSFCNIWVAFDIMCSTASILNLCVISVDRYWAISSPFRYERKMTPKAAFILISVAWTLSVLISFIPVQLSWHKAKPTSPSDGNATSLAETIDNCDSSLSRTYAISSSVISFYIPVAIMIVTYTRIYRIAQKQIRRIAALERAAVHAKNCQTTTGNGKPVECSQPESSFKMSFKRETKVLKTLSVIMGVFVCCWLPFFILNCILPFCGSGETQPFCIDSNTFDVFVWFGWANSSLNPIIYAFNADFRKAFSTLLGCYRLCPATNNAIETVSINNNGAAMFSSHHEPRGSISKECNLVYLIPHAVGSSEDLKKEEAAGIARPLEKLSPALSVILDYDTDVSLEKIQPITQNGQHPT
Method in brief: (§2)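 Human recombinant receptors expressed in CHO cells (D1, D2L) or CHO-K1 cells (D4.2) were used in radioligand binding assays with [3H]SCH-23390 (D1), [3H]spiperone (D2L) or [3H]dopamine (D4.2). The test compound or its metabolite was tested at a single concentration of 10 μM. Results are expressed as percent inhibition of specific binding.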

[8] = Rat free systemic exposure in carcinogenicity study; type: in vivo
Method in brief: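 Satellite carcinogenicity rats (10 per sex per dose) dosed orally at 20, 60 or 180/120 mg/kg/day. Heparinised blood taken on Days 1 and 3 and in Weeks 26 and 52, at 2–24 h post-dose (3 rats per sex per time point). Analysed by protein precipitation and LC-MS/MS.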

dopamine D2L receptor = dopamine D2L receptor (Homo sapiens, UniProt P14416); assay: Dopamine D2L receptor radioligand binding; conditions: 10 μM, human recombinant CHO cells
dopamine D2L receptor, sequence (P14416 whole entry): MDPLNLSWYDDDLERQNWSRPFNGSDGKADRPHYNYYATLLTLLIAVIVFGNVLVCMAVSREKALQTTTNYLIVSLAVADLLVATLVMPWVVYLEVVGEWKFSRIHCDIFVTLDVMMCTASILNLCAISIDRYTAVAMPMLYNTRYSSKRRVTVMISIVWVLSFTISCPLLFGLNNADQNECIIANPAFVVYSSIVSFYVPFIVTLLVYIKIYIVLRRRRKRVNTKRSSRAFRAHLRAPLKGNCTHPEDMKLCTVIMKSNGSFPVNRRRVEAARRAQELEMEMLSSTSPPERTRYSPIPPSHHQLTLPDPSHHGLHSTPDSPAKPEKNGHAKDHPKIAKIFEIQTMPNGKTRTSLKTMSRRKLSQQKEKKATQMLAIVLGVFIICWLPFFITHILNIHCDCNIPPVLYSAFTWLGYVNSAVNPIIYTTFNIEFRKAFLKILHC
Method in brief: as §2

With `CCCSc1nc(N[C@@H]2C[C@H]2c2ccc(F)c(F)c2)c2nnn([C@@H]3C[C@H](OCCO)[C@@H](O)[C@H]3O)c2n1` [Ticagrelor] the “Ames in vitro assay: Conclusion” value [1] was “Negative”, the “Ames in vitro assay: Results” value ([1]; 3–3000 μg/plate, with or without metabolic activation) was “No increased frequency of reverse mutations with or without metabolic activation” and the “Body weight lower than the control group by the end of study” value ([2]; female rats, 180 mg/kg/day) was “approximately 20%”. The Food consumption ([2]; female rats, 180 mg/kg/day) was “significantly decreased food consumption in 10 out of the last 14 measurements”, the Food consumption ([2]; male rats) was “no consistent food consumption differences” and the “Body weight difference from the control group at the end of the study” value ([2]; male rats, high dose group (120 mg/kg/day)) was at most 10%. The “Human free systemic Cmax” value [3] was 12 nM, the AUC ([4]; female) was 1140 to 1360 µg·h/mL and the Cmax ([4]; female) was 45000 to 53000 ng/mL. The AUC ([4]; male) was 794 to 1240 µg·h/mL, the “Plasma exposure (mean ± SD)” value (Plasma exposure; Day 1, 5 h post dose) was 35.9 ± 17.9 µM and the “Plasma exposure (mean ± SD)” value (Plasma exposure; Week 26, 5 h post dose) was 37.9 ± 10.5 µM. For the same compound, the “Rat micronucleus in vivo: Conclusion” value [5] was “Negative”, the “Rat micronucleus in vivo: Results” value ([5]; M&F, 24 or 48 h post-dose) was “No increased frequency of micronuclei at 24 or 48 h post-dose” and the “Mouse lymphoma in vitro: Conclusion” value [6] was “Negative”. The “Mouse lymphoma in vitro: Results” value ([6]; 15.7–41.8 μg/mL (4 h + S9), 5.23–15.7 μg/mL (4 h − S9), 15.7–36.6 (24 h − S9)) was “No increased number of clones associated with treatment”, the “Effect on estradiol-induced prolactin release” value [7] was “all but completely blocked the estradiol-induced prolactin release” and the fraction unbound (Protein binding, human) was 0.008. For the same compound, the “Inhibition of platelet aggregation” value (platelet aggregation) was “greater than 90%”, the “Inhibition of radioligand binding at the D1 receptor” value (dopamine D1 receptor) was “neither Ticagrelor nor metabolite caused inhibition” and the “Rat free systemic exposure maximal concentration (Cmax)” value ([8]; high dose group, based on 99.0% protein binding) was 502 nM. The “Rat free systemic exposure Cmax” value ([8]; low dose group) was 43 nM, the “Rat free systemic exposure Cmax” value ([8]; mid dose group) was 157 nM and the “Inhibition of radioligand binding at the D2L receptor” value (dopamine D2L receptor) was “neither Ticagrelor nor metabolite caused inhibition”.
